Measured values from ChEMBL document CHEMBL2034909, “Inhibition of thioredoxin reductase by a novel series of bis-1,2-benzisoselenazol-3(2H)-ones: Organoselenium compounds for cancer therapy” (Bioorg Med Chem, 2012).
Blank lines part the entries; values can stand above or below the compound they belong to. Activity calls are given as the source filed them. No cut-off for these calls is given here.

Assays:
[1] = target: T1, Thioredoxin reductase 1, cytoplasmic (Rattus norvegicus) (UniProt O89049); test: (§1) Inhibition of TrxR1 in rat liver homogenate preincubated for 5 mins measured by DNTB assay; type: tissue-based
T1 sequence (whole entry): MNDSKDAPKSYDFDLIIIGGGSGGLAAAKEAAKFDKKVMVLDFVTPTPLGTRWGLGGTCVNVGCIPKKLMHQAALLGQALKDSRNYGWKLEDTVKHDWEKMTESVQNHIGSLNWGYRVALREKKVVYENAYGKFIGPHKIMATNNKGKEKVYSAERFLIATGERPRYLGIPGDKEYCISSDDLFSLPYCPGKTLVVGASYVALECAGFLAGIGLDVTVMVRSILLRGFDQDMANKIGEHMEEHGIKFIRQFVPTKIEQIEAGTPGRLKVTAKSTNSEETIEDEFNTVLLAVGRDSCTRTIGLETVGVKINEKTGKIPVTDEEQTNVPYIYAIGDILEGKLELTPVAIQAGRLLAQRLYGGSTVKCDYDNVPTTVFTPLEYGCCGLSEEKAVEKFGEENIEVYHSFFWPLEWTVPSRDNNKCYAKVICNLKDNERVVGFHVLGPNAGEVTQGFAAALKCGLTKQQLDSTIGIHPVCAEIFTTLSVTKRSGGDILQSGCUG
Outline: (§2)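 Rat liver TrxR (purified, 10 μg) in 100 mM potassium phosphate, 2 mM EDTA, pH 7.4 with NADPH, pre-incubated 5 min with inhibitor (DMSO control) at room temperature. DTNB was then added and A412 increase followed over the first 120 s. IC50 given as mean ± SD of triplicate experiments.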

[2] = target: T2, Thioredoxin reductase 1, cytoplasmic (Rattus norvegicus, UniProt O89049); test: as §1; type: tissue-based; outline: as §2
T2 sequence (O89049 whole entry): T1 sequence (whole entry)

[3] = tested on: MIA PaCa-2; test: Growth inhibition of human MIAPaCa2 cells after 48 hrs by MTT assay; type: functional, cell-based; settings: MIA PaCa-2, 48 h
Outline: (§3)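 Exponentially growing cells were seeded at 4000–5000 per well. LoVo was grown in RPMI 1640 and MIA PaCa-2 and U87 MG in DMEM, each with 10% FBS and penicillin/streptomycin at 37 °C under 5% CO2. Compounds in DMSO (0–50 μM) were added for 48 h, and growth was read by MTT.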

[4] = tested on: LoVo; test: Growth inhibition of human LoVo cells after 48 hrs by MTT assay; type: functional, cell-based; outline: as §3
[5] = Growth inhibition of human U87MG cells after 48 hrs by MTT assay; type: functional, cell-based, U-87MG ATCC; settings: U-87 MG; outline: as §3
[6] = target: T3, Thioredoxin reductase (Homo sapiens, UniProt Q16881+Q9NNW7+Q86VQ6); test: Inhibition of TrxR in human U87MG cells after 12 hrs by insulin-reducing method; type: cell-based; settings: for inhibition: U-87MG ATCC; for IC50: u-87mg atcc
Outline: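 U87 MG cells were treated with graded compound concentrations for 12 h, with 1% DMSO as control. Reactions were quenched with guanidine-HCl/DTNB and read at A412. The Trx-free blank was subtracted.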

[7] = target: T4, Glutathione reductase, mitochondrial (Homo sapiens) (UniProt P00390); test: Inhibition of human glutathione reductase at 100 uM after 10 mins by GSSH reduction assay
T4 sequence (whole entry): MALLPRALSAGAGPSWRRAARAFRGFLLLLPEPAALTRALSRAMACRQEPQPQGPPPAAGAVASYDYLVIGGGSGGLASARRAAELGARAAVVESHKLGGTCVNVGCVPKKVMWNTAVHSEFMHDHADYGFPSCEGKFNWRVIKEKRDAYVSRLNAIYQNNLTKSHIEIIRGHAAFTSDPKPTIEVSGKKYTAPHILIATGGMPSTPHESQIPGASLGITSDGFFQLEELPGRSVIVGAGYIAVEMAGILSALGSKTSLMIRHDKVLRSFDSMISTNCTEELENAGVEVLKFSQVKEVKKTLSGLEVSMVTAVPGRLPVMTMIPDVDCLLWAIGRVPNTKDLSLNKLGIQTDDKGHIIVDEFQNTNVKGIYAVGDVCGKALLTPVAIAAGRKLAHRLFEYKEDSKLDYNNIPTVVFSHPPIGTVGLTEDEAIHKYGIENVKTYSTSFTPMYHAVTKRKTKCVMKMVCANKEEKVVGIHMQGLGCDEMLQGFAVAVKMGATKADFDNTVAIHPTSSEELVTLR

[8] = target: T3, Thioredoxin reductase; test: Inhibition of human C-terminal truncated TrxR; type: protein assay
[9] = organism: Homo sapiens; test: Inhibition of human […] Sec498Cys mutant at 100 uM after 10 mins by GSSH reduction assay
[10] = target: T3, Thioredoxin reductase; test: Inhibition of TrxR in human U87MG cells at 20 uM after 12 hrs by insulin-reducing method; type: cell-based; settings: U-87MG ATCC
Outline: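 U87 MG glioma cells were treated with compound for 12 h (1% DMSO control), washed in PBS, lysed in Triton/deoxycholate/EDTA/SDS/PMSF buffer and spun at 13000g. Lysate protein (40 µg, BCA) was incubated 30 min at 37 °C with HEPES pH 7.6, EDTA, 1 mM NADPH, 1 µM E. coli Trx and 2.5 mg/ml insulin. Quench with guanidine-HCl/DTNB, read A412, subtract the no-Trx blank.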

[11] = Mixed type inhibition of TrxR by Michaelis-Menten plot analysis
[12] = Time dependent inhibition of TrxR
[13] = Reversible inhibition of TrxR by ultrafiltration assay
[14] = Binding affinity to TrxR Sec498 residue at pH 8.5 after 2 hrs by BIAM assay
[15] = Binding affinity to TrxR Cys497 residue at pH 8.5 after 2 hrs by BIAM assay
[16] = Binding affinity to TrxR Sec498 residue at pH 6.5 after 2 hrs by BIAM assay

Compound: Cc1ccc2[se]n(CCn3[se]c4ccc(C)cc4c3=O)c(=O)c2c1
inhibition [1]: Dose-dependent effect | IC50 [2]: 1.26 µM | IC50 [3]: 5.94 µM | IC50 [5]: 17.8 µM | IC50 [4]: 6.12 µM | inhibition [6]: Dose-dependent effect

Compound: Cc1ccc2[se]n(CCCCCCn3[se]c4ccc(C)cc4c3=O)c(=O)c2c1
inhibition [1]: Dose-dependent effect | IC50 [2]: 4.91 µM

Compound: O=c1c2ccc(F)cc2[se]n1CCn1[se]c2cc(F)ccc2c1=O
inhibition [1]: Dose-dependent effect | IC50 [2]: 0.82 µM | IC50 [3]: 8.47 µM | IC50 [5]: 12.6 µM

Compound: O=c1c2ccccc2[se]n1CCCn1[se]c2ccccc2c1=O
inhibition [1]: Dose-dependent effect | IC50 [2]: 0.78 µM

Compound: O=c1c2cc(O)ccc2[se]n1CCn1[se]c2ccc(O)cc2c1=O
inhibition [1]: Dose-dependent effect | IC50 [2]: 0.32 µM | IC50 [3]: 5.3 µM | IC50 [5]: 6.6 µM | IC50 [4]: 6.53 µM

Compound: O=c1c2ccccc2[se]n1CCCCCn1[se]c2ccccc2c1=O
inhibition [1]: Dose-dependent effect | IC50 [2]: 1.95 µM | IC50 [3]: 3.27 µM | IC50 [5]: 6.05 µM | IC50 [4]: 5.5 µM

Compound: O=c1c2ccccc2[se]n1CCn1[se]c2ccccc2c1=O [ETHASELEN]
inhibition [1]: Dose-dependent effect | IC50 [3]: 3.79 µM | IC50 [5]: 6.41 µM | IC50 [4]: 7.67 µM | inhibition [6]: Dose-dependent effect | IC50 [6]: 5 µM | inhibition [7]: inactive | inhibition [8]: inactive | inhibition [9]: inactive

Compound: O=c1c2cc(F)ccc2[se]n1CCCn1[se]c2ccc(F)cc2c1=O
inhibition [1]: Dose-dependent effect | IC50 [2]: 0.86 µM

Compound: O=c1c2ccc(Cl)cc2[se]n1CCn1[se]c2cc(Cl)ccc2c1=O
inhibition [1]: Dose-dependent effect | IC50 [2]: 2.87 µM | IC50 [3]: > 50 µM | IC50 [5]: > 50 µM

Compound: O=c1c2ccccc2[se]n1CCCCn1[se]c2ccccc2c1=O
inhibition [1]: Dose-dependent effect | IC50 [2]: 1.03 µM

Compound: O=c1c2cc(F)ccc2[se]n1CCn1[se]c2ccc(F)cc2c1=O
inhibition [1]: Dose-dependent effect | IC50 [2]: 0.28 µM | IC50 [3]: 3.07 µM | IC50 [5]: 6.95 µM | IC50 [4]: 4.55 µM

Compound: Cc1ccc2[se]n(CCCCCn3[se]c4ccc(C)cc4c3=O)c(=O)c2c1
inhibition [1]: Dose-dependent effect | IC50 [2]: 3.16 µM | IC50 [3]: 6.71 µM | IC50 [5]: 12.2 µM | IC50 [4]: 16.6 µM

Compound: O=c1c2cc(Br)ccc2[se]n1CCn1[se]c2ccc(Br)cc2c1=O
inhibition [1]: Dose-dependent effect | IC50 [2]: 1.58 µM | IC50 [3]: > 50 µM | IC50 [5]: > 50 µM | inhibition [6]: Dose-dependent effect

Compound: Cc1ccc2[se]n(CCCn3[se]c4ccc(C)cc4c3=O)c(=O)c2c1
inhibition [1]: Dose-dependent effect | IC50 [2]: 1.16 µM

Compound: O=c1c2cc([N+](=O)[O-])ccc2[se]n1CCn1[se]c2ccc([N+](=O)[O-])cc2c1=O
inhibition [1]: Dose-dependent effect | IC50 [2]: 0.57 µM | IC50 [3]: > 50 µM | IC50 [5]: > 50 µM | inhibition [6]: Dose-dependent effect

Compound: O=c1c2cc(Cl)ccc2[se]n1CCn1[se]c2ccc(Cl)cc2c1=O
inhibition [1]: Dose-dependent effect | IC50 [2]: 1.31 µM | IC50 [3]: > 50 µM | IC50 [5]: > 50 µM

Now from value to compound, other results behind:

inhibition [1]: Dose-dependent effect | IC50 [2]: 47.7 µM | IC50 [3]: > 50 µM | IC50 [4]: > 50 µM
Compound: O=c1c2ccccc2[se]n1Cc1ccc(-n2[se]c3ccccc3c2=O)cc1

inhibition [1]: Dose-dependent effect | IC50 [2]: 4.54 µM
Compound: O=c1c2ccc(Cl)cc2[se]n1CCCCCn1[se]c2cc(Cl)ccc2c1=O

inhibition [1]: Dose-dependent effect | IC50 [2]: 22.6 µM | IC50 [3]: 10.2 µM
Compound: CC(=O)Oc1ccc2[se]n(CCn3[se]c4ccc(OC(C)=O)cc4c3=O)c(=O)c2c1
IC50 [5]: 20.8 µM

inhibition [1]: Dose-dependent effect | IC50 [2]: 1.66 µM
Compound: O=c1c2ccccc2[se]n1CCCCCCn1[se]c2ccccc2c1=O

inhibition [1]: Dose-dependent effect | IC50 [2]: 0.13 µM | IC50 [3]: 2.84 µM | IC50 [4]: 5.28 µM | IC50 [6]: 2 µM | inhibition [10]: > 90% | inhibition [11]: Active | inhibition [12]: Active | inhibition [13]: Active | inhibition [7]: < 30% | inhibition [14]: Dose-dependent effect | inhibition [15]: Dose-dependent effect | inhibition [16]: Dose-dependent effect
Compound: COc1ccc2[se]n(CCn3[se]c4ccc(OC)cc4c3=O)c(=O)c2c1
IC50 [5]: 1.64 µM

inhibition [1]: Dose-dependent effect | IC50 [2]: 2.38 µM
Compound: Cc1ccc2[se]n(CCCCn3[se]c4ccc(C)cc4c3=O)c(=O)c2c1

inhibition [1]: Dose-dependent effect | IC50 [2]: 5.85 µM
Compound: O=c1c2ccccc2[se]n1CCCCCCCn1[se]c2ccccc2c1=O

inhibition [1]: Dose-dependent effect | IC50 [2]: 12.8 µM | IC50 [3]: 11.5 µM | IC50 [4]: 17.2 µM
Compound: O=c1c2ccccc2[se]n1C1CCCCC1n1[se]c2ccccc2c1=O (centres undefined)
IC50 [5]: > 50 µM

inhibition [1]: Dose-dependent effect | IC50 [2]: 1.64 µM
Compound: O=c1c2cc(F)ccc2[se]n1CCCCn1[se]c2ccc(F)cc2c1=O

inhibition [1]: Dose-dependent effect | IC50 [2]: 2.91 µM
Compound: O=c1c2ccc(F)cc2[se]n1CCCCCn1[se]c2cc(F)ccc2c1=O

inhibition [1]: Dose-dependent effect | IC50 [2]: 3.87 µM
Compound: O=c1c2cc(F)ccc2[se]n1CCCCCn1[se]c2ccc(F)cc2c1=O

inhibition [1]: Dose-dependent effect | IC50 [2]: 1.59 µM
Compound: O=c1c2cc(Br)ccc2[se]n1CCCCCn1[se]c2ccc(Br)cc2c1=O

inhibition [1]: Dose-dependent effect | IC50 [2]: 1.8 µM
Compound: O=c1c2cc(Cl)ccc2[se]n1CCCCCn1[se]c2ccc(Cl)cc2c1=O

inhibition [1]: Dose-dependent effect | IC50 [2]: > 100 µM
Compound: O=c1c2ccccc2on1CCn1oc2ccccc2c1=O

inhibition [1]: Dose-dependent effect | IC50 [2]: > 50 µM
Compound: Cc1ccc2[se]n(C3CCC(n4[se]c5ccc(C)cc5c4=O)CC3)c(=O)c2c1 (centres undefined)

inhibition [1]: Dose-dependent effect | IC50 [2]: 4.49 µM
Compound: O=c1c2ccccc2[se]n1CCCCCCCCn1[se]c2ccccc2c1=O

inhibition [1]: Dose-dependent effect | IC50 [2]: 34.3 µM | IC50 [3]: > 50 µM
Compound: O=c1c2ccccc2[se]n1-c1ccc(-n2[se]c3ccccc3c2=O)cc1
IC50 [5]: > 50 µM

inhibition [1]: Dose-dependent effect | IC50 [2]: 48.1 µM
Compound: O=c1c2ccccc2sn1CCn1sc2ccccc2c1=O
